Source: PubChem BioAssay
RGS4 pot: potentiators or activators of RGS4; B-score at 10 µM; 0.92% of 310,000 active; HEK293 M3R/inducible RGS4, carbachol calcium flux Fluo4; stronger effect = lower value;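 active means B-score of the integrated calcium signal more than 4 SD below the library mean, with starting fluorescence not abnormally high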;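 further: negative B-score means reduced calcium response which marks RGS4 activation or potentiation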
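Test system: HEK293 cells with stable M3R and inducible RGS4; also added: carbachol at ECmax as muscarinic agonist stimulus; schedule: dye loading 30 min 37 °C, buffer rest 30 min RT; technique: kinetic calcium fluorescence imaging with Fluo4-AM dye, 2 µM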
MrgX1 agonist: activates human MrgX1 receptor signaling. MrgX1-HEK293 cells, Fluo-4 calcium fluorescence, agonist mode; stronger effect = higher value. B-score at 10 µM. 0.44% of 310,000 active. AID 588627;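 active means calcium response B-score plate-corrected fluorescence ratio at least 3 library SD, with starting fluorescence B-score inside 5 SD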
Target sequence (Q96LB2 whole entry, looked up): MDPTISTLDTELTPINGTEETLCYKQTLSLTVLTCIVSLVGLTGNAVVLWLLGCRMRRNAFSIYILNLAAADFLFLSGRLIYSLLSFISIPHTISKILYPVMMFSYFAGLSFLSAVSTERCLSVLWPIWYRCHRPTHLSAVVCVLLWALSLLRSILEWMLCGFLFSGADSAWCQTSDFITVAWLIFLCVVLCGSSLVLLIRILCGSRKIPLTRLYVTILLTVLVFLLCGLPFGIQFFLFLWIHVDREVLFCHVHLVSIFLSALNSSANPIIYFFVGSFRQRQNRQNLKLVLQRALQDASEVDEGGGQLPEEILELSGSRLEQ
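Material – MrgX1-expressing HEK293 cells · Input – 15,000 cells seeded per well · Dosing – compound as first of three additions · Times – overnight seeding, then 1 h dark dye loading · Measured by – kinetic Fluo-4 NW fluorescence of intracellular calcium · Read-out – B-scored fluorescence response ratio · Benchmarks – positive and negative control wells on each plate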
RGS4 block: inhibitors of human RGS4 | P49798 | HEK293 M3R/RGS4 inducible, Fluo-4 calcium flux; stronger effect = higher value; triggered by carbachol at its EC20 | B-score at 10 µM | 0.45% of 310,000 active;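 active means B-score, a plate-corrected calcium signal, over three deviations above library mean, with baseline fluorescence within five deviations of library mean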;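 further: RGS4 expression induced by doxycycline in cells with stable M3 receptor; B-score is computed from the integrated fluorescence ratio over baseline after carbachol; higher B-score means a larger calcium signal and so more RGS4 inhibition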
Target sequence (P49798 whole entry, looked up): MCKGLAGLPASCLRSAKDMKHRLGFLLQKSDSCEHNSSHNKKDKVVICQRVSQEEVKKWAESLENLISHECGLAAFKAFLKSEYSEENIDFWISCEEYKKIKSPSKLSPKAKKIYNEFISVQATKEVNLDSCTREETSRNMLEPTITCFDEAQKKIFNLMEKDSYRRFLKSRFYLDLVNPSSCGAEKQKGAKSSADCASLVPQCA
MrgX1 antagonist: blocks BAM8-22 activation of human MrgX1 receptor | Q96LB2 | MRGX1-HEK293 calcium flux, Fluo-4, BAM8-22 antagonism; stronger effect = lower value | B-score at 10 µM | 1.3% of 310,000 active;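 active means calcium-response B-score plate-corrected more than 3 library SD below zero, starting fluorescence within 5 deviations, no agonist response on first addition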;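 further: peak minus trough fluorescence over baseline after final BAM8-22 challenge near maximal dose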
MrgX1 PAM: human MrgX1 positive allosteric modulation, primary screen; Q96LB2; MrgX1-HEK293, Fluo-4 calcium flux, FDSS; stronger effect = higher value; B-score at 10 µM; 0.63% of 310,000 active; AID 588675;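 active means plate-corrected calcium response at least 3 library SD above typical, normal starting fluorescence, not activating the receptor alone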;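 further: compound read alongside a low EC10 to EC30 dose of BAM8-22 agonist; peak minus trough fluorescence over baseline measured at the second addition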
MrgX1 allo conf: reconfirmed allosteric activator of human MrgX1 receptor; shares compounds with MrgX1 PAM; MrgX1-HEK293, Fluo-4 calcium fluorescence, FDSS; activation (ratio percentage), % at 10 µM; 13% of 1,200 active; AID 602413;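 active means ratio at least 3 SD above the weak peptide control, stable starting fluorescence, no direct agonism earlier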;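 further: compound followed by low BAM8-22 agonist challenge near EC20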
MrgX1 antag conf: reconfirmed antagonist of human MrgX1 receptor signaling | shares compounds with MrgX1 antagonist | MrgX1-HEK293, BAM8-22 calcium flux, Fluo-4; stronger effect = lower value | remaining BAM8-22 calcium response % of control (stronger effect = lower value), % at 10 µM | 19% of 2,300 active | AID 602420;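 active means remaining agonist calcium response no higher than 100% minus 3 SD of agonist-only control wells, with starting fluorescence near control levels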;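 further: agonist BAM8-22 given at a near maximal EC90 to ECmax level; peak minus minimum fluorescence divided by baseline after agonist addition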
HEK293 Ca flux: counter-screen for MrgX1 antagonists: effect in parental HEK293 cells | shares compounds with MrgX1 antagonist | fluorescence ratio F(max-min)/F0 at 10 µM | AID 624111 | 2% of 4,000 active | Fluo-4 calcium fluorescence, FDSS;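 active means duplicate-averaged calcium fluorescence ratio at least three times the standard deviation of buffer wells, a nonspecific response in parental cells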
HEK293 Ca counter: MrgX1 allosteric activator counter-screen hit in parental HEK293 cells | shares compounds with MrgX1 antagonist | parental HEK293 calcium flux, Fluo-4 fluorescence ratio; stronger effect = higher value | fluorescence ratio F(max-min)/F0 at 10 µM | 0.4% of 4,000 active | AID 624114;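 active means calcium fluorescence ratio, averaged over duplicates, at least 3 SD of the buffer-well ratio, meaning a nonspecific response in receptor-free cells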;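 further: untransfected parental HEK293 lacking MrgX1 used as counterscreen for MrgX1 allosteric activators; fluorescence change taken during the second addition on a kinetic imager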
HEK293 Ca cntr2: MrgX1 activator counter-screen hit in parental HEK293 cells; Fluo-4 calcium fluorescence (FDSS); stronger effect = higher value; 8.7% of 4,000 active; shares compounds with MrgX1 antagonist; fluorescence ratio F(max-min)/F0 at 10 µM; AID 624115;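 active means calcium fluorescence ratio at least three times the spread of buffer wells, meaning a non-specific response in parental cells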
* marks the source's active call; other numbers are inactive results; i = inactive; . = not tested or not shown. Shown are actives, neighbours in structure and some others; about 3.5% of the full set was active somewhere.

SMILES	RGS4 pot	MrgX1 agonist	RGS4 block	MrgX1 antagonist	MrgX1 PAM	MrgX1 allo conf	HEK293 Ca flux	HEK293 Ca counter	HEK293 Ca cntr2	others
O=[N+]([O-])c1cc(-c2nnc(Nc3ccccc3)c3ccccc23)ccc1N1CCOCC1	i	i	i	i	i	.	.	.	.
Cc1cccc(NC(=O)c2ccc(C3SCC(=O)N3CCc3ccccc3)cc2)c1C (stereo not drawn)	i	i	i	i	i	.	.	.	.
O=C(c1ccc(=O)oc1)N1CCCc2ccccc21	i	i	i	i	i	.	.	.	.
COCCNC(=O)c1cc2c(s1)-c1ccc(Cl)cc1SC2	i	i	i	i	i	.	.	.	.
Cc1ccccc1-n1ncc2c1CC(C)(C)CC2NC(=O)CCC(F)(F)F (stereo not drawn)	i	i	i	i	9.8*	i	i	i	i
c1ccc(Cn2nnc3ccccc32)cc1	i	i	i	i	i	.	.	.	.
O=C(Nc1nc2n(n1)C(c1ccccc1)CC(c1ccc(Cl)cc1)N2)c1ccco1 (stereo not drawn)	i	i	i	i	7.3*	i	i	i	i
CCOc1ccc(C(=O)NCC(=O)OCC(=O)N2CCC(C)CC2)cc1	i	i	i	i	8*	i	i	i	i
Cc1ccc(SCc2c(-c3ccccc3)nn(C)c2Cl)cc1	i	i	i	i	i	.	.	.	.
CC(C)(C)NC(=O)CSc1nc(-c2ccc(F)cc2)cs1	i	i	i	i	9.4*	i	i	i	i
COCC(C)n1c(SCC(=O)c2cc(C)n(C)c2C)nc2ccccc2c1=O (stereo not drawn)	i	i	i	i	13*	i	i	i	i
COCc1cc(=O)[nH]c(/N=C(\N)Nc2ccccc2C)n1	i	i	i	i	21*	i	i	i	i
O=C(CCCO)c1ccc2c(c1)OCCO2	i	i	i	i	i	.	.	.	.
CCCCCCn1c(N2CCCC2)nc2c1c(=O)n(C)c(=O)n2C	i	i	i	i	7.7*	i	i	i	i
CC(C)(C)NC(=S)NNC(=O)[C@H]1C[C@@H]1c1ccccc1	i	i	i	i	i	.	.	.	.
O=C(NNC(=O)c1ncc(Cl)c(Cl)c1Cl)c1ccc(F)cc1	i	i	i	i	i	.	.	.	.
Cc1cc(C)cc(NC(=S)N2CCC(NC(=O)C3CCCCC3)CC2)c1	i	i	i	i	8.6*	i	i	i	i
NC(=S)Nc1cccc(Cl)c1	i	i	i	i	i	.	.	.	.
Nc1cc(Nc2ccc(Br)cc2)nc(N)n1	i	i	i	-8.6*	7.5*	i	i	i	i	MrgX1 antag conf=i
Cc1cc(SCC(=O)c2ccc(O)c(O)c2)nc2ccccc12	i	i	i	i	11*	i	i	i	i
Cc1ccc(Nc2cc(-n3cccn3)ncn2)c(C)c1	i	i	i	i	14*	i	i	i	i
COC(=O)C1(C)Cc2cc(OC(C)=O)c(OC(C)=O)cc2N1 (stereo not drawn)	i	i	i	i	i	.	.	.	.
O=C(Nc1nnc(-c2ccccc2Cl)o1)c1ccc(S(=O)(=O)N2CCCCCC2)cc1	i	i	i	i	8.6*	i	i	i	i
CCOC(=O)c1c(-c2ccc(OC)cc2)csc1NC(=O)C1CCCO1 (stereo not drawn)	i	i	i	i	24*	i	i	i	i
NS(=O)(=O)c1cc(C(=O)NCCc2ccccn2)ccc1Cl	i	i	i	i	21*	i	i	i	i
SMILES	RGS4 pot	MrgX1 agonist	RGS4 block	MrgX1 antagonist	MrgX1 PAM	MrgX1 allo conf	HEK293 Ca flux	HEK293 Ca counter	HEK293 Ca cntr2	others
COc1ccccc1C(=O)OCC(=O)Nc1ccccc1OC(F)F	i	i	i	i	7.4*	i	i	i	i
C=CCSc1nc2ccccc2c(=O)n1C1CCOC(C)(C)C1 (stereo not drawn)	i	i	i	i	11*	i	i	i	i
Cc1ccccc1Oc1ncnc2sccc12	i	i	i	i	8.4*	11%*	i	i	i
CC(=O)Nc1cccc(C(=O)/C=C/c2ccc[nH]2)c1	i	i	i	i	i	.	.	.	.
O=C(/C=C/c1ccccc1)Nc1cccnc1	i	i	i	i	i	.	.	.	.
O=C(CCNc1ccc(F)c(Cl)c1)c1ccco1	i	i	i	i	i	.	.	.	.
O=S(=O)(c1ccc(F)cc1)N1CCN(c2ncnc3c2cnn3-c2ccccc2)CC1	i	i	i	i	i	.	.	.	.
Cn1c(SCc2ccccc2Cl)nc2c1c(=O)[nH]c(=O)n2C	i	i	i	i	i	.	.	.	.
CN1CCN(C=Nc2nc3ccccc3nc2N2CCCC2)CC1	i	i	i	i	i	.	.	.	.
COc1cccc(N2CCC(N3CCN(C)C(CCO)C3)CC2)c1 (stereo not drawn)	i	i	i	i	i	.	.	.	.
COC(=O)c1cc(C(=O)OC)n(Cc2ccc(F)cc2)c1C	i	i	i	i	6.5*	i	i	i	i
CC(=O)c1sc2nc(C)c3c(c2c1N)CCCC3	i	i	i	i	9.7*	i	i	i	i
CCNc1ccc(S(=O)(=O)N(C)C)cc1NCC(=O)Nc1ccccc1Cl	i	i	i	i	i	.	.	.	.
COCC1CCCN(Cc2nc(C(c3ccccc3)c3ccccc3)no2)C1 (stereo not drawn)	i	i	i	i	14*	10%*	i	i	i
